Test results as given in article PMC5613298 (Biochemistry and Biophysics Reports, 2016).
Read-outs that look alike come from different tables or passages of the source. Starred links: 1 amine or outer side, 2 acyl side, 3 side chain; linkers in the order of their positions; H or OH if unused. Non-standard residues stand in square brackets, D forms with d. Residues, ends and D or L forms follow the SMILES beside them. Trp(7-aza) = N[C@@H](Cc1c[nH]c2ncccc12)C(=O)O; X1 = O=C([C@H](Cc1n[nH]c2ncccc12)N[*:1])[*:2]

Assays:
[1] = steady-state absorption and emission spectroscopy, free in solution; type: physicochemical; conditions: for λabs: neutral water; for λem, normal / N(1)-H emission: neutral water (peptides: neutral Tris buffer); for λem, second band (N(2)-H emission) / λem, third band (N(7)-H tautomer emission): neutral water / neutral Tris buffer
In short: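 Absorption recorded on a UV-vis spectrophotometer. Emission recorded on a fluorimeter with wavelength-calibrated excitation and emission response. Peptide concentration was set spectrophotometrically from the extinction coefficient of its single Trp or Trp-analogue residue.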

[2] = time-resolved fluorescence; type: physicochemical
In short: (§1)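 Lifetimes measured by time-correlated single-photon counting, with two sources. One used hydrogen-lamp excitation (about 300 ps resolution). The other used 310 nm third-harmonic excitation from 930 nm femtosecond pulses (82 MHz) with a microchannel-plate detector (about 15 ps resolution). Emission was collected at right angles through a 54.7° polarizer. Decays were fitted to sums of exponentials with the instrument response deconvolved.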

[3] = cited from earlier work
[4] = molecular target: T1, bovine brain calmodulin (CaM) (Bos taurus, UniProt P62157); test: CaM binding by fluorescence titration; conditions: for increase in CaM binding affinity on replacing Trp: relative to Baa (210±10 pM)
[5] = cited from earlier work; remark: listed apart in the source
[6] = molecular target: T1, bovine brain calmodulin (CaM); test: steady-state emission spectra upon titration with CaM; type: binding; conditions: for λem, N(1)-H emission: bound to CaM, pH 7.5 Tris buffer; for environment around Trp analogue upon binding CaM: deduced from steady-state emission; for λabs: in presence of CaM
In short: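 Peptide at 1 µM in 5 mM Tris-HCl, pH 7.5, 1.0 mM CaCl₂, 25 °C. CaM added stepwise to 6 µM final, with 1 min stirring and 10 min equilibration per step. Full emission spectra recorded on a calibrated fluorimeter, corrected for dilution, each an average of three replicates. Peptide and CaM concentrations were set from Trp and Tyr absorption extinction coefficients.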

[7] = molecular target: T1, bovine brain calmodulin (CaM); test: time-resolved fluorescence; type: binding; conditions: peptide-CaM complex, ±0.03 ns uncertainty
In short: as §1

CD spectrum = type: physicochemical; conditions: Fig. S2
[8] = free, neutral water, λmon 320 nm, ±0.03 ns uncertainty
[9] = free, neutral water, λmon 550 nm, ±0.03 ns uncertainty
[10] = free, neutral water, λmon not given, ±0.03 ns uncertainty
[11] = free, neutral water, λmon 380 nm
[12] = free, neutral water, λmon 380 nm, ±0.03 ns uncertainty
[13] = free, neutral water, λmon 540 nm, ±0.03 ns uncertainty

c1cnc2[nH]ncc2c1 [2,7-diazaindole]
λabs [1]: 295 nm
λem, normal / N(1)-H emission [1]: 335 nm
λem, second band (N(2)-H emission) [1]: 370 nm
λem, third band (N(7)-H tautomer emission) [1]: 495 nm
τ [2, 8]: 0.22 ns
τ ([2]; free, neutral water, λmon 400 nm, ±0.03 ns uncertainty): 10.10 ns
τ, decay component [2, 9]: 1.30 ns
τ, rise component [2, 9]: 0.21 ns

c1cnc2[nH]ccc2c1 [7-azaindole]
λabs [1]: 288 nm
λem, normal / N(1)-H emission [1]: 386 nm
τ [2, 10]: 0.91 ns
lifetime ([3]; in DMSO): 9.3 ns
lifetime ([3]; in acetonitrile): 5.7 ns

N[C@@H](Cc1n[nH]c2ncccc12)C(=O)O [(2,7-aza)Trp, 2,7-diazatryptophan]
increase in CaM binding affinity on replacing Trp [4]: 4.7 times
λabs [1]: 300 nm
λem, normal / N(1)-H emission [1]: 340 nm
λem, second band (N(2)-H emission) [1]: 380 nm
λem, third band (N(7)-H tautomer emission) [1]: 500 nm
τ [2, 8]: 0.26 ns
percentage of τ component 1 [2, 11]: 12%
percentage of τ component 2 [2, 11]: 88%
τ, component 1 [2, 12]: 0.27 ns
τ, component 2 [2, 12]: 10.07 ns
τ, decay component [2, 13]: 0.58 ns
τ, rise component [2, 13]: 0.26 ns
N(7)-H tautomer emission ([5]; water rich environments): 500 nm

CC(=O)N[C@@H](CC(C)C)C(=O)N[C@@H](CCCCN)C(=O)N[C@@H](Cc1n[nH]c2ncccc12)C(=O)N[C@@H](CCCCN)C(=O)N[C@@H](CCCCN)C(=O)N[C@@H](CC(C)C)C(=O)N[C@@H](CC(C)C)C(=O)N[C@@H](CCCCN)C(=O)N[C@@H](CC(C)C)C(=O)N[C@@H](CC(C)C)C(=O)N[C@@H](CCCCN)C(=O)N[C@@H](CCCCN)C(=O)N[C@@H](CC(C)C)C(=O)N[C@@H](CC(C)C)C(=O)N[C@@H](CCCCN)C(=O)N[C@@H](CC(C)C)C(=O)NCC(N)=O [(2,7-aza)Trp-Baa] (Ac-LK[X1]KKLLKLLKKLLKLG-NH2)
Kd [4]: 0.045 ± 0.002 nM
λabs [1]: 300 nm
λem, normal / N(1)-H emission [1]: 340 nm
λem, second band (N(2)-H emission) [1]: 380 nm
λem, third band (N(7)-H tautomer emission) [1]: 500 nm
λem, N(1)-H emission ([6]; 1.0 mM CaCl2): 340 nm
environment around Trp analogue upon binding CaM [6]: water scant environment
λabs [6]: 300 nm
change of N(1)-H emission at 340 nm upon titration with CaM ([6]; pH 7.5 Tris, 1.0 mM CaCl2): increase of the N(1)-H emission
τ, N(1)-H emission lifetime ([2]; free peptide in water, λmon 330 nm, ±0.03 ns uncertainty): 0.21 ns
τ, N(1)-H emission lifetime ([7]; λmon 330 nm): 1.10 ns
secondary structure by CD (CD spectrum): α-helix structure

N[C@@H](Cc1c[nH]c2ncccc12)C(=O)O [(7-aza)Trp, 7-azatryptophan]
increase in CaM binding affinity on replacing Trp [4]: 1.9 times
λabs [1]: 289 nm
λem, normal / N(1)-H emission [1]: 400 nm
τ [2, 10]: 0.65 ns
emission maximum ([5]; in tetrahydrofuran): 350 nm

CC(=O)N[C@@H](CC(C)C)C(=O)N[C@@H](CCCCN)C(=O)N[C@@H](Cc1c[nH]c2ncccc12)C(=O)N[C@@H](CCCCN)C(=O)N[C@@H](CCCCN)C(=O)N[C@@H](CC(C)C)C(=O)N[C@@H](CC(C)C)C(=O)N[C@@H](CCCCN)C(=O)N[C@@H](CC(C)C)C(=O)N[C@@H](CC(C)C)C(=O)N[C@@H](CCCCN)C(=O)N[C@@H](CCCCN)C(=O)N[C@@H](CC(C)C)C(=O)N[C@@H](CC(C)C)C(=O)N[C@@H](CCCCN)C(=O)N[C@@H](CC(C)C)C(=O)NCC(N)=O [(7-aza)Trp-Baa] (Ac-LK[Trp(7-aza)]KKLLKLLKKLLKLG-NH2)
Kd [4]: 0.109 ± 0.005 nM
λabs [1]: 300 nm
λem, normal / N(1)-H emission [1]: 400 nm
λem, N(1)-H emission ([6]; 1.0 mM CaCl2): 358 nm
environment around Trp analogue upon binding CaM [6]: less polar environment
λabs [6]: 300 nm
τ, normal (N(1)-H) emission lifetime ([2]; free peptide, neutral Tris buffer, λmon 400 nm, ±0.03 ns uncertainty): 0.65 ns
τ, normal (N(1)-H) emission lifetime ([7]; λmon 360 nm (text: 358 nm emission)): 7.35 ns
secondary structure by CD (CD spectrum): α-helix structure

Ac-LKWKKLLKLLKKLLKLG-NH2 [Baa]
secondary structure by CD (CD spectrum): α-helix structure
